In ChEMBL document CHEMBL2407075, “Sulphonamido-quinoxalines: search for anticancer agent” (Eur J Med Chem, 2013):

Legend:
Format in all cases: functional
[1] = Growth inhibition of human Hs 578T cells assessed as cell growth at 10^-4 M after 48 hrs by sulforhodamine B assay; conditions: read-out: Activity
Summary of the method: (§1)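 Five-dose screen at NCI. Cells in RPMI 1640 with 5% FBS and 2 mM L-glutamine, seeded at 5000–40,000 cells/well and grown 24 h at 37 °C, 5% CO2 before dosing, with time-zero plates TCA-fixed. Drug diluted from DMSO stock to 0.01, 0.1, 1, 10 and 100 µM final, 48 h. Cells fixed with cold TCA (10% final), stained with 0.4% SRB and read at 515 nm. Percent growth from Tz, control and test absorbances; GI50, TGI and LC50 from dose-response curves.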

Malme-3M = assay: Growth inhibition of human MALME-3M cells assessed as cell growth at 10^-4 M after 48 hrs by sulforhodamine B assay; conditions: read-out: Activity
SF-268 = assay: Growth inhibition of human SF268 cells assessed as cell growth at 10^-4 M after 48 hrs by sulforhodamine B assay; conditions: SF-268, 48 h, read-out: Activity
HT-29 = assay: Growth inhibition of human HT-29 cells assessed as cell growth at 10^-4 M after 48 hrs by sulforhodamine B assay; conditions: HT-29, 48 h, read-out: Activity; summary of the method: as §1
COLO 205 [2] = assay: Growth inhibition of human COLO205 cells assessed as cell growth at 10^-4 M after 48 hrs by sulforhodamine B assay; conditions: COLO 205, 48 h, read-out: Activity
Summary of the method: (§2)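 Five-dose NCI-60 run (0.01, 0.1, 1, 10 and 100 µM, as 10-fold dilutions from a DMSO stock made at 400× the top final level). Cells were grown in RPMI 1640 with 5% FBS and 2 mM glutamine and plated for 24 h. They were then exposed for 48 h at 37 °C and 5% CO2. TCA fixation was followed by SRB staining with A515 read-out. Percent growth was taken relative to time-zero and control plates.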

HOP-92 = assay: Growth inhibition of human HOP92 cells assessed as cell growth at 10^-4 M after 48 hrs by sulforhodamine B assay; conditions: HOP-92, 48 h, read-out: Activity; summary of the method: as §1
CAKI-1 = assay: Growth inhibition of human CAKI-1 cells assessed as cell growth at 10^-5 M after 48 hrs by sulforhodamine B assay; conditions: CAKI-1, 48 h, read-out: Activity; summary of the method: as §2
SK-MEL-5 = assay: Growth inhibition of human SK-MEL-5 cells assessed as cell growth at 10^-5 M after 48 hrs by sulforhodamine B assay; conditions: SK-MEL-5, 48 h, read-out: Activity
UACC-257 [3] = assay: Growth inhibition of human UACC257 cells assessed as cell growth at 10^-5 M after 48 hrs by sulforhodamine B assay; conditions: UACC-257, 48 h, read-out: Activity
KM12 = assay: Growth inhibition of human KM12 cells assessed as cell growth at 10^-5 M after 48 hrs by sulforhodamine B assay; conditions: KM12, 48 h, read-out: Activity
NCI-H23 [4] = assay: Growth inhibition of human NCI-H23 cells assessed as cell growth at 10^-5 M after 48 hrs by sulforhodamine B assay; conditions: NCI-H23, 48 h, read-out: Activity
PC-3 = assay: Growth inhibition of human PC3 cells assessed as cell growth at 10^-6 M after 48 hrs by sulforhodamine B assay; conditions: PC-3, 48 h, read-out: Activity
TK-10 = assay: Growth inhibition of human TK10 cells assessed as cell growth at 10^-6 M after 48 hrs by sulforhodamine B assay; conditions: TK-10, 48 h, read-out: Activity
UACC-257 [5] = assay: Growth inhibition of human UACC257 cells assessed as cell growth at 10^-6 M after 48 hrs by sulforhodamine B assay; conditions: UACC-257, 48 h, read-out: Activity
SNB-75 = assay: Growth inhibition of human SNB75 cells assessed as cell growth at 10^-6 M after 48 hrs by sulforhodamine B assay; conditions: SNB-75, 48 h, read-out: Activity
MCF7 = assay: Growth inhibition of human MCF7 cells assessed as cell growth at 10^-7 M after 48 hrs by sulforhodamine B assay; conditions: MCF7, 48 h, read-out: Activity
HCT-116 = assay: Growth inhibition of human HCT116 cells assessed as cell growth at 10^-7 M after 48 hrs by sulforhodamine B assay; conditions: HCT-116, 48 h, read-out: Activity; summary of the method: as §1
T47D = assay: Growth inhibition of human T47D cells assessed as cell growth at 10^-8 M after 48 hrs by sulforhodamine B assay; conditions: read-out: Activity
MDA-MB-231 = assay: Growth inhibition of human MDA-MB-231 cells assessed as cell growth at 10^-8 M after 48 hrs by sulforhodamine B assay; conditions: MDA-MB-231, 48 h, read-out: Activity
786-0 = assay: Growth inhibition of human 786-0 cells assessed as cell growth at 10^-8 M after 48 hrs by sulforhodamine B assay; conditions: 786-0, 48 h, read-out: Activity; summary of the method: as §2
OVCAR-4 = assay: Growth inhibition of human OVCAR4 cells assessed as cell growth at 10^-8 M after 48 hrs by sulforhodamine B assay; conditions: OVCAR-4, 48 h, read-out: Activity
UACC-257 [6] = assay: Growth inhibition of human UACC257 cells assessed as cell growth at 10^-8 M after 48 hrs by sulforhodamine B assay; conditions: UACC-257, 48 h, read-out: Activity
COLO 205 [7] = assay: Growth inhibition of human COLO205 cells assessed as cell growth at 10^-8 M after 48 hrs by sulforhodamine B assay; conditions: COLO 205, 48 h, read-out: Activity; summary of the method: as §2
NCI-H460 = assay: Growth inhibition of human NCI-H460 cells assessed as cell growth at 10^-8 M after 48 hrs by sulforhodamine B assay; conditions: NCI-H460, 48 h, read-out: Activity
MDA-MB-435 = assay: Growth inhibition of human MDA-MB-435 cells after 48 hrs by sulforhodamine B assay; conditions: MDA-MB-435, 48 h, read-out: LC50 (the source's name)
Summary of the method: (§3)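 Adherent cells in RPMI 1640 with 5% FBS and 2 mM L-glutamine were plated at 5000–40,000 cells/well and grown 24 h. Five concentrations (0.01–100 µM, DMSO stock) were added for 48 h at 37 °C. Cells were fixed with cold TCA (10% final) and stained with SRB, read at 515 nm. GI50 came from log concentration–growth curves against time-zero and control plates.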

SW-620 = assay: Growth inhibition of human SW620 cells after 48 hrs by sulforhodamine B assay; conditions: SW-620, 48 h; for CC50: read-out: LC50 (the source's name); summary of the method: as §3
NCI-H23 [8] = assay: Growth inhibition of human NCI-H23 cells after 48 hrs by sulforhodamine B assay; conditions: NCI-H23, 48 h; for CC50: read-out: LC50 (the source's name)
Summary of the method: (§4)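 Five-dose NCI 60 screen at 0.01, 0.1, 1, 10 and 100 µM, 48 h exposure after 24 h preincubation, in RPMI 1640 with 5% FBS and 2 mM glutamine. Fixed with TCA (10% final for adherent cells, 16% for suspension cells), stained with SRB, A515 read. Percent growth uses time-zero (Tz), control and treated plates. GI50, TGI and LC50 are read from the dose-response curves.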

K562 = assay: Growth inhibition of human K562 cells after 48 hrs by sulforhodamine B assay; conditions: K562, 48 h; for CC50: read-out: LC50 (the source's name); summary of the method: as §4

| SMILES | growth at 100 µM [1] [%] | growth at 100 µM (Malme-3M) [%] | growth at 100 µM (SF-268) [%] | growth at 100 µM (HT-29) [%] | growth at 100 µM (COLO 205 [2]) [%] | growth at 100 µM (HOP-92) [%] | growth at 10 µM (CAKI-1) [%] | growth at 10 µM (SK-MEL-5) [%] | growth at 10 µM (UACC-257 [3]) [%] | growth at 10 µM (KM12) [%] | growth at 10 µM (NCI-H23 [4]) [%] | growth at 1 µM (PC-3) [%] | growth at 1 µM (TK-10) [%] | growth at 1 µM (UACC-257 [5]) [%] | growth at 1 µM (SNB-75) [%] | growth at 0.1 µM (MCF7) [%] | growth at 0.1 µM (HCT-116) [%] | growth at 0.01 µM (T47D) [%] | growth at 0.01 µM (MDA-MB-231) [%] | growth at 0.01 µM (786-0) [%] | further results |
| --- | --- | --- | --- | --- | --- | --- | --- | --- | --- | --- | --- | --- | --- | --- | --- | --- | --- | --- | --- | --- | --- |
| O=S(=O)(Nc1ccc(Cl)cc1)c1ccc2nc(-c3ccccc3)c(-c3ccccc3)nc2c1 | 59 | 108 | 76 | 53 | 73 | 32 | -35 | -99 | -24 | 5 | 4 | 63 | 108 | 84 | 69 | 95 | 90 | 95 | 99 | 97 | growth at 0.01 µM (OVCAR-4): 85%; growth at 0.01 µM (UACC-257 [6]): 94%; growth at 0.01 µM (COLO 205 [7]): 101%; growth at 0.01 µM (NCI-H460): 101%; CC50 (MDA-MB-435): > 100 µM; TGI (SW-620): > 100 µM; CC50 (SW-620): > 100 µM; TGI (NCI-H23 [8]): > 100 µM; CC50 (NCI-H23 [8]): > 100 µM; TGI (K562): > 100 µM; CC50 (K562): > 100 µM |
| O=S(=O)(Nc1ccccn1)c1ccc2nc(-c3ccccc3)c(-c3ccccc3)nc2c1 | 46 | 97 | 64 | 24 | 57 | 1 | -11 | -93 | -25 | 6 | 4 | 60 | 114 | 81 | 75 | 96 | 87 | 95 | 110 | 100 | growth at 0.01 µM (OVCAR-4): 100%; growth at 0.01 µM (UACC-257 [6]): 96%; growth at 0.01 µM (COLO 205 [7]): 98%; growth at 0.01 µM (NCI-H460): 104%; CC50 (MDA-MB-435): > 100 µM; TGI (SW-620): > 100 µM; CC50 (SW-620): > 100 µM; GI50 (NCI-H23 [8]): 2.45 µM; TGI (NCI-H23 [8]): > 100 µM; CC50 (NCI-H23 [8]): > 100 µM; GI50 (K562): 2.72 µM; TGI (K562): > 100 µM; CC50 (K562): > 100 µM |
